UPR CHOP act: apoptotic UPR (CHOP) activation. CHO-CHOP luciferase reporter, luminescence; percent of tunicamycin response over DMSO baseline. activation, % at 10 µM. 0.34% of 330,000 active;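 active means at 10 µM dose, activation of 40% or more, normalized to positive control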;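 further: 100% = tunicamycin at 10 µg/mL and 0% = DMSO alone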
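measured by = luciferase luminescence | assay system = CHO-CHOP cells, stable luciferase reporter of PERK-eIF2a-CHOP signalling | amount = 500 reporter cells seeded per well | timing = 6 h compound exposure at 37 °C after overnight seeding | controls = positive tunicamycin 10 µg/mL, negative DMSO alone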
CHOP inh: blocks CHOP induction under ER stress; CHO-K1 CHOP-promoter luciferase, tunicamycin-induced, 15-18 h; inhibition, % at 10 µM; 3.8% of 220,000 active; AID 2732;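 active means compounds that reduced the stress-induced luciferase reporter signal by more than about 70% of percent inhibition, limit read from the data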;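 further: 0% = tunicamycin plus vehicle and 100% = wells without tunicamycin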
TbMetRS inhib: Trypanosoma brucei MetRS inhibition. purified T. brucei MetRS, ATP depletion, Kinase-Glo luminescence. inhibition, % at 11.9 µM. 0.4% of 360,000 active;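 active means inhibition above a per-plate cutoff of the control wells' mean inhibition plus 3 SD, cut at about 5.5% in these data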;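 further: 0% = DMSO wells median and 100% = median of wells with control inhibitor compound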
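Material: parasite MetRS enzyme / Replication: singlicate, one well per compound / Signal: luminescence of leftover ATP / Schedule: 2 h aminoacylation at 25 °C after 15 min preincubation / Medium: HEPES-MgCl2-KCl buffer plus DTT, spermine, BSA, pyrophosphatase / Doses: 11.9 µM single point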
V-ATPase pH: regulators of yeast V-ATPase proton transport. S. cerevisiae, pHLuorin cytosolic pH fluorescence. response, % at 10 µM. AID 504577. 0.37% of 350,000 active; in the data active means response mostly above about 7.3%, no sharp cut-off; inactive means mostly below about 5.4%; further: actives read high
UPR XBP1 act: adaptive UPR (XBP1) activation; CHO-XBP1 luciferase reporter, IRE1-XBP1 UPR activation, luminescence; percent of tunicamycin response, DMSO as zero; AID 463104; activation, % at 20 µM; 0.33% of 330,000 active;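 active means versus positive control, 20 µM dose yields 30% or more activation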;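 further: 100% = tunicamycin at 10 µg/mL and 0% = DMSO only wells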
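Material: IRE1-XBP1 luciferase reporter CHO line / Quantity: one thousand reporter cells per well / Buffer or medium: F12 with 10% serum / Compound: 20 µM single concentration, DMSO 1% / Times: 6 h treatment, 37 °C / Detection: Steady-Glo luciferase glow luminescence, 10 min after reagent addition / Benchmarks: tunicamycin high, DMSO low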
CHOP inh conf: confirmation of CHOP induction inhibitors; CHO-CHOP promoter luciferase reporter, tunicamycin-induced, luminescence; inhibition, % at 10 µM; 45% of 2,100 active; shares compounds with CHOP inh;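 active means mean of three repeat readings of reporter signal inhibition above a set limit, cut at about 70% in these data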;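 further: 0% = tunicamycin plus vehicle and 100% = wells lacking tunicamycin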
Starred values were filed as active, the others as inactive; nt = no result shown; ! = a repeat was not active. The full list was thinned out, with hits kept by preference.

SMILES	UPR CHOP act	CHOP inh	TbMetRS inhib	V-ATPase pH	UPR XBP1 act	CHOP inh conf
CCc1nc2ccc(C(=O)N(C)Cc3ccccc3)cn2c1N(CC)CCN(C)C	nt	nt	0	nt	nt	nt
CCOC(=O)c1nc(S(C)(=O)=O)ncc1Cl	-7	nt	0	1	-9	92*
CCCCN1CC(N2CCN(CCN(C)C)CC2)CS1(=O)=O (stereo not drawn)	nt	nt	0	nt	nt	nt
Clc1ccc2c(NNc3ccccc3Cl)ccnc2c1	-1	47	0	2	-1	nt
Cc1ccc(NC(=O)c2cnccn2)c(Br)c1	2	nt	0	2	4	nt
O=C(CNc1cccc2ccccc12)N/N=C/C(Br)=C/c1ccccc1	2	106*	0	0	1	10
CC(=O)Nc1ccccc1N(CC(O)Cn1c2ccccc2c2ccccc21)S(=O)(=O)c1ccc(C)cc1 (stereo not drawn)	1	30	0	2	2	nt
Cn1c(=O)c(C(=O)Nc2ncccc2O)c(O)c2ccccc21	0	110*	-1	10	1	84*
CCOc1cc(CNc2ccc(O)cc2)cc(Br)c1OCc1ccccc1F	0	110*	0	-2	5	63
CCCCOc1ccc(NS(=O)(=O)c2ccc(-n3cnnn3)cc2)cc1	-2	nt	0	1	-3	nt
O=C(NNc1ccc(C2CCCCC2)cc1)C(O)(c1ccccc1)c1cccs1 (stereo not drawn)	-2	106*	-1	0	-1	-3
O=C(CSc1ncnc2[nH]ncc12)Nc1nc(-c2ccc(F)c(F)c2)cs1	1	99*	-1	2	8	116*
CC(C)(C)NC(=O)c1cc([N+](=O)[O-])ccc1N1CCCCC1	nt	-2	0	3	nt	nt
CCCCCCNC(=O)CC(c1ccccc1)c1cc(Br)ccc1O (stereo not drawn)	1	101*	-1	0	-3	112*
CN1C[C@@H]2[C@@H]3C(=O)N(Cc4ccccc4)C(=O)[C@@H]3[C@](Cc3ccccc3)(C1=O)N2C(=O)c1ccc(Br)cc1	nt	nt	0	-6	nt	nt
O=C(N1CCN(c2ccccc2F)CC1)C12CC3CC(CC(C3)C1)C2	0	-21	0	1	0	nt
S=C(Nc1ccccc1)Nc1ccc(OCc2ccc(Cl)cc2Cl)cc1	-11	108*	-1	7	-9	115*
Cc1ccc(S(=O)(=O)N[C@@H](Cc2ccccc2)C(=O)CCl)cc1	8	108*!	-1	-4	-5	-261
CC(=O)N/C(=N/c1nc(C)cc(C)n1)Nc1ccc(NC(C)=O)cc1	1	40	-1	2	2	nt
CCc1nnc(SCC(=O)NC2CCCCC2)nc1CC	0	-5	-1	8	1	nt
CCCCOC(=O)c1ccc(NC(=O)c2ccoc2C)cc1	7	101*	0	1	-1	47
c1ccc(Oc2cc(-c3ccccc3)nc(-c3ccccc3)n2)cc1	2	6	-1	-4	-1	nt
Cc1ccc(C(=O)N2CCN3C(=O)c4ccccc4C23c2ccc(Cl)cc2)cc1 (stereo not drawn)	-2	-90	0	1	-6	nt
Cn1c(SCC(=O)N/N=C/c2ccc([N+](=O)[O-])s2)nnc1-c1ccccc1	10	105*	1	2	4	-8
CCOC(=O)C(=CNc1cc(C)nn1-c1ccc(Cl)cc1)C(=O)OCC	4	104*	0	-4	-2	14
CCc1ccc(NC(=O)COC(=O)/C=C/c2c(C)nn(C3CCS(=O)(=O)C3)c2Cl)cc1 (stereo not drawn)	1	-5	-2	5	-1	nt
Cc1cc(-c2[nH]nc3c2C(c2ccc(Cl)cc2)C(C#N)=C(N)O3)c(C)s1 (stereo not drawn)	-1	103*	-1	-1	-3	104*
Nc1c(S(=O)(=O)c2cccc(Cl)c2)c2nc3ccccc3nc2n1/N=C/c1ccc(O)c(O)c1	16	107*	nt	nt	12	103*
Cc1ccc(/C=N/NC(=O)CSc2nc3ccccc3[nH]2)o1	2	nt	1	-1	0	nt

Screening data deposited in PubChem by several laboratories.
